Experimental data published in ChEMBL document CHEMBL1148376, “Synthesis, monoamine transporter binding properties, and behavioral pharmacology of a series of 3beta-(substituted phenyl)-2beta-(3'-substituted isoxazol-5-yl)tropanes” (J Med Chem, 2004).

Tests used:
Mus musculus [1] = test: Percent change from vehicle in locomotor activity in mice at 0.3 mg/kg (ip) in 3 h; format: functional
Mus musculus [2] = species on record: Mus musculus; test: Hour 1 ratio to cocaine was determined for locomotor activity in mice; format: functional
Mus musculus [3] = test: Percent change locomotor activity in mice at 1 mg/kg i.p. in 3 h.; format: functional; details: route intraperitoneal
Procedure, shortened: (§1)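 Mice habituated 1/2 h to photocell activity chambers, then injected ip with compound homogenized in 0.5% methyl cellulose (10 mL/kg); vehicle controls; N = 5 or 6 per dose. Photobeam interruptions recorded in 10-min bins for 4 h, grouped into 1-h bins; one-way ANOVA with Newman-Keuls post hoc test (p < 0.05).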

Rattus norvegicus [4] = test: Drug discrimination effect of compound in rats, expressed as percent of rats choosing the cocaine lever at dose 1 mg/kg (ip); format: functional
Mus musculus [5] = test: Percent change in locomotor activity in mice at 3 mg/kg i.p. in 3 h.; format: functional; details: route intraperitoneal; procedure, shortened: as §1
Mus musculus [6] = test: Percent change in locomotor activity in mice at 1 mg/kg i.p. in 4 h.; format: functional; details: route intraperitoneal; procedure, shortened: as §1
[7] = target: T1, Sodium-dependent serotonin transporter (Rattus norvegicus, UniProt P31652); test: Binding affinity towards serotonin transporter 5-HTT was determined using [3H]paroxetine radioligand.
T1 sequence (P31652 whole entry): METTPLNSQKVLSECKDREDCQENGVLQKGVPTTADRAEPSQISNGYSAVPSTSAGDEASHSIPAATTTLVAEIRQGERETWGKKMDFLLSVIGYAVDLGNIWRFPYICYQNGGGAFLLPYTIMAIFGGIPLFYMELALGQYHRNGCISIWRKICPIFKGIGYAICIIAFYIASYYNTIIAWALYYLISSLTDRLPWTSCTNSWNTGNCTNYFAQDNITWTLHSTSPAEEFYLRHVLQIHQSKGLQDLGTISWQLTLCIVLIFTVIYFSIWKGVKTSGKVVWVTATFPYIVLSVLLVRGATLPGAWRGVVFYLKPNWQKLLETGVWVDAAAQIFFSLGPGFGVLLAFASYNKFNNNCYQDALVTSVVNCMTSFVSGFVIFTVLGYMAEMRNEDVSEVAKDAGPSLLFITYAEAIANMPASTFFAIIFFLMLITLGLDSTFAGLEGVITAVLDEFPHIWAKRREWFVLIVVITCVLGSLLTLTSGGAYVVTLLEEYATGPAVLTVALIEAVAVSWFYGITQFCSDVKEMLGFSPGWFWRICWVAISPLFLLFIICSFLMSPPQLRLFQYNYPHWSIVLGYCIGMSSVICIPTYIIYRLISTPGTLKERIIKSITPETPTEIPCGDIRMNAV
Procedure, shortened: (§2)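 Competition binding at the 5-HTT with 0.2 nM [3H]paroxetine (final concentration). Other procedures follow earlier published methods.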

Rattus norvegicus [8] = test: Drug discrimination effect of compound in rats, expressed as percent of rats choosing the cocaine lever at dose 0.56 mg/kg (ip); format: functional
Mus musculus [9] = test: Percent change from vehicle in locomotor activity in mice at 0.3 mg/kg (ip) in 2 h; format: functional
Rattus norvegicus [10] = test: Drug discrimination effect of compound in rats, expressed as percent of rats choosing the cocaine lever at dose 0.17 mg/kg (ip); format: functional
Mus musculus [11] = test: Percent change from vehicle in locomotor activity in mice at 0.3 mg/kg (ip) in 4 h; format: functional
Rattus norvegicus [12] = test: Drug discrimination effect of compound in rats, expressed as percent of rats choosing the cocaine lever at dose 0.1 mg/kg (ip); format: functional
Mus musculus [13] = test: Percent change in locomotor activity in mice at 3 mg/kg i.p. in 4 h.; format: functional; details: route intraperitoneal; procedure, shortened: as §1
[14] = target: Sodium-dependent dopamine transporter (Rattus norvegicus, UniProt P23977); test: Inhibitory concentration required to inhibit dopamine transporter DAT was determined by using [3H]WIN-35428 radioligand
Sequence of Sodium-dependent dopamine transporter (P23977 whole entry): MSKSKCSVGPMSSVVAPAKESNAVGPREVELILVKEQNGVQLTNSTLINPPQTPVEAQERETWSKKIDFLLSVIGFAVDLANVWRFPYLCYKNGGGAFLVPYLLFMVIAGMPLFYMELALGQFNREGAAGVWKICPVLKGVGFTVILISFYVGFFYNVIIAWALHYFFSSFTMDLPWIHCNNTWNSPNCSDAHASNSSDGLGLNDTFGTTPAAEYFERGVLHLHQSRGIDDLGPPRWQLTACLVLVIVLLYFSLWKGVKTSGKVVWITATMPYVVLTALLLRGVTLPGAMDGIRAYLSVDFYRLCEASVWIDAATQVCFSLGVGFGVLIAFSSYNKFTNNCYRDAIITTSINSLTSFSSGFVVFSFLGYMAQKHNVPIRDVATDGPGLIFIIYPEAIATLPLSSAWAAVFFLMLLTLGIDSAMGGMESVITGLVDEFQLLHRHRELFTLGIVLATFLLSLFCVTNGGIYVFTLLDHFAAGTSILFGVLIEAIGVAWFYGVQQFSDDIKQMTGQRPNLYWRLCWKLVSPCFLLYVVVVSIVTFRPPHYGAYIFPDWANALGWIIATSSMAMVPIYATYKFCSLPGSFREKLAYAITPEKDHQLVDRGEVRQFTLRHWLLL
Procedure, shortened: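 Competition binding at the DAT with 0.5 nM [3H]WIN35,428 (final concentration). Other procedures follow earlier published methods.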

[15] = target: T2, Norepinephrine transporter (Rattus norvegicus, UniProt Q9WTR4); test: Binding affinity towards norepinephrine transporter was determined using [3H]nisoxetine radioligand.
T2 sequence (Q9WTR4 whole entry): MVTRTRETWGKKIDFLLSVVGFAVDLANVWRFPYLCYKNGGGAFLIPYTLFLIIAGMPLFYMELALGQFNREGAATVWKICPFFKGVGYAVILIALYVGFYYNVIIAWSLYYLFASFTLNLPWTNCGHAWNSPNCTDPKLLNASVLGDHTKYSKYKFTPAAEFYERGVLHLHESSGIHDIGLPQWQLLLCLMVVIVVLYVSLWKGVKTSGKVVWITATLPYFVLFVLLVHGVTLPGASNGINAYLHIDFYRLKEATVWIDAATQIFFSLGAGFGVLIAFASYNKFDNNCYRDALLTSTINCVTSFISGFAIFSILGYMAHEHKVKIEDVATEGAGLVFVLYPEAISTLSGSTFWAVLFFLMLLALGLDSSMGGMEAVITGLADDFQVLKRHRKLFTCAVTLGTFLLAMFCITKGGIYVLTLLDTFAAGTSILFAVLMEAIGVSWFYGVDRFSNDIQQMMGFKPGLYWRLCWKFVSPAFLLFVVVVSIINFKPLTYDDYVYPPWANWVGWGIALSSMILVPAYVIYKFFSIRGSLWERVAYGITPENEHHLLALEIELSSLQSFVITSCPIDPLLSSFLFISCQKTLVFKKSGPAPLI
Procedure, shortened: (§3)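 Competition binding at the NET with 0.5 nM [3H]nisoxetine (final concentration). Other procedures follow earlier published methods.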

Mus musculus [16] = species on record: Mus musculus; test: Effective dose for locomotor activity in mice in the peak hour.; format: functional
[17] = target: T1, Sodium-dependent serotonin transporter; test: Inhibitory concentration required to inhibit serotonin transporter 5-HTT was determined by using [3H]paroxetine radioligand; procedure, shortened: as §2
Mus musculus [18] = test: Percent change from vehicle in locomotor activity in mice at 0.3 mg/kg (ip) in 1 h; format: functional
Mus musculus [19] = test: Percent change in locomotor activity in mice at 1 mg/kg i.p. in 2 h.; format: functional; details: route intraperitoneal; procedure, shortened: as §1
Mus musculus [20] = test: Percent change in locomotor activity in mice at 1 mg/kg i.p. in 1 h.; format: functional; details: route intraperitoneal
Mus musculus [21] = test: Percent change in locomotor activity in mice at 3 mg/kg i.p. in 1 h.; format: functional; details: route intraperitoneal; procedure, shortened: as §1
[22] = target: T2, Norepinephrine transporter; test: Inhibition of norepinephrine transporter (NET) determined using [3H]nisoxetine radioligand.; procedure, shortened: as §3
Rattus norvegicus [23] = test: Effective dose for drug discrimination effect in rat (ip); format: functional
Procedure, shortened: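 Cocaine-trained rat drug discrimination, FR10, 10-min sessions. Compound in 0.5% methyl cellulose given ip 15 min before session, usually to 7-8 rats per dose. Doses were raised from ≤20% to ≥80% cocaine-lever choice, capped at 30 mg/kg, >50% loss of pressing, or side effects.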

Mus musculus [24] = test: Percent change in locomotor activity in mice at 3 mg/kg i.p. in 2 h.; format: functional; details: route intraperitoneal; procedure, shortened: as §1
Rattus norvegicus [25] = test: Drug discrimination effect of compound in rats, expressed as percent of rats choosing the cocaine lever at dose 0.3 mg/kg (ip); format: functional
Mus musculus [26] = test: Percent change from vehicle in locomotor activity in mice at 30 mg/kg (ip) in 2 h; format: functional
Mus musculus [27] = test: Percent change from vehicle in locomotor activity in mice at 30 mg/kg (ip) in 3 h; format: functional
Mus musculus [28] = test: Percent change from vehicle in locomotor activity in mice at 10 mg/kg (ip) in 2 h; format: functional
Mus musculus [29] = test: Percent change from vehicle in locomotor activity in mice at 10 mg/kg (ip) in 1 h; format: functional
Rattus norvegicus [30] = test: Drug discrimination effect of compound in rats, expressed as percent of rats choosing the cocaine lever at dose 17 mg/kg (ip); format: functional
Rattus norvegicus [31] = test: Drug discrimination effect of compound in rats, expressed as percent of rats choosing the cocaine lever at dose 30 mg/kg (ip); format: functional
Mus musculus [32] = test: Percent change from vehicle in locomotor activity in mice at 30 mg/kg (ip) in 1 h; format: functional
Mus musculus [33] = test: Percent change from vehicle in locomotor activity in mice at 30 mg/kg (ip) in 4 h; format: functional
Mus musculus [34] = test: Percent change from vehicle in locomotor activity in mice at 10 mg/kg (ip) in 3 h; format: functional
Rattus norvegicus [35] = test: Drug discrimination effect of compound in rats, expressed as percent of rats choosing the cocaine lever at dose 5.6 mg/kg (ip); format: functional
Mus musculus [36] = test: Percent change from vehicle in locomotor activity in mice at 10 mg/kg (ip) in 4 h; format: functional
Rattus norvegicus [37] = test: Drug discrimination effect of compound in rats, expressed as percent of rats choosing the cocaine lever at dose 1.7 mg/kg (ip); format: functional

Structure (SMILES)	Change (Mus musculus [1]) [%]	Ratio (Mus musculus [2])	Change (Mus musculus [3]) [%]	Drug discrimination effect (Rattus norvegicus [4]) [%]	Change (Mus musculus [5]) [%]	Change (Mus musculus [6]) [%]	Ki [7] [nM]	Change (Mus musculus [9]) [%]	Change (Mus musculus [11]) [%]	Change (Mus musculus [13]) [%]	IC50 [14] [nM]	Ki [15] [nM]	ED50 (Mus musculus [16]) [mg/kg]	IC50 [17] [nM]	Change (Mus musculus [18]) [%]	Change (Mus musculus [19]) [%]	Change (Mus musculus [20]) [%]	Change (Mus musculus [21]) [%]	ED50 (Rattus norvegicus [23]) [mg/kg]	Change (Mus musculus [24]) [%]	other results
CN1C2CCC1C(c1ccno1)C(c1ccc(Cl)cc1)C2 (stereo not drawn)	70	1.1	345	100	-40	182	8.2	86	-20	-71	0.77	52	1.2	91	57	284	186	486	0.41	137	Drug discrimination effect (Rattus norvegicus [8]): 25%; Drug discrimination effect (Rattus norvegicus [10]): 29%; Drug discrimination effect (Rattus norvegicus [12]): 13%; IC50 [22]: 87 nM; Drug discrimination effect (Rattus norvegicus [25]): 63%
COc1ccc(-c2cc(C3C(c4ccc(C)cc4)CC4CCC3N4C)on2)cc1 (stereo not drawn)		0.6			27		366			30	3.93	455	12.8	4030				73	11	32	Change (Mus musculus [26]): 235%; Change (Mus musculus [27]): 430%; Change (Mus musculus [28]): 115%; Change (Mus musculus [29]): 187%; Drug discrimination effect (Rattus norvegicus [30]): 43%; Drug discrimination effect (Rattus norvegicus [31]): 83%; Change (Mus musculus [32]): 290%; Change (Mus musculus [33]): 483%; Change (Mus musculus [34]): 65%; Drug discrimination effect (Rattus norvegicus [35]): 0%; IC50 [22]: 756 nM; Change (Mus musculus [36]): 34%
CCc1cc(C2C(c3ccc(C)cc3)CC3CCC2N3C)on1 (stereo not drawn)	173	1.4	222	75	725	48	582	99	-72	81	1.62	180	0.9	6400	34	489	449	613	0.82	893	Drug discrimination effect (Rattus norvegicus [8]): 14%; Drug discrimination effect (Rattus norvegicus [37]): 100%; IC50 [22]: 299 nM; Drug discrimination effect (Rattus norvegicus [25]): 0%
Cc1ccc(C2CC3CCC(C2c2ccno2)N3C)cc1 (stereo not drawn)	136		48	100	571	-32	38	-12	-28	125	1.37		1	414	-13	214	319	698	0.19	666	Drug discrimination effect (Rattus norvegicus [10]): 43%; Drug discrimination effect (Rattus norvegicus [12]): 0%; Drug discrimination effect (Rattus norvegicus [25]): 83%
